In publication PMC3184254 (Nature Chemical Biology, 2011):
Where two headings read alike, the source gives them in different places.

Target: T1, SETD8 (Homo sapiens, UniProt Q9NQR1)
T1 sequence (Q9NQR1 1-393): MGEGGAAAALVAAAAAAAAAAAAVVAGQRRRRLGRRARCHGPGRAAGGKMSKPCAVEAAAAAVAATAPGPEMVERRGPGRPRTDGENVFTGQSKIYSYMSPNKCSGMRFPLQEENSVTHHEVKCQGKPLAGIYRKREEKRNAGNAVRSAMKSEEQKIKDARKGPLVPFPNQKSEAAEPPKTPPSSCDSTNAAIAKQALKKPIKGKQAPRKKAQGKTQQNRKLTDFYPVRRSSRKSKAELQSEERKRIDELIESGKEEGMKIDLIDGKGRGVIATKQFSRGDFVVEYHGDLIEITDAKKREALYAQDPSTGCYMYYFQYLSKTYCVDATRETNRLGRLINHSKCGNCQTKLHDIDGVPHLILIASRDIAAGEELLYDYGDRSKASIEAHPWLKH
Assay: SAHH-coupled assay, SETD8
Assay type: biochemical
Procedure, shortened: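 A fluorescence-based coupled assay used S-adenosyl-L-homocysteine hydrolase to follow conversion of cofactor SAM to SAH by the methyltransferase. IC50 values are the average of at least two separate experiments.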

## COc1cc2c(NC3CCN(C(C)C)CC3)nc(C3CCCCC3)nc2cc1OCCCN1CCCC1 [UNC0638]
  IC50: > 10 µM
SAHH-coupled assay
  IC50: inactive
